Results taken from publication PMC7668563 (International journal of molecular biology (Edmond, Okla.), 2020).
Where two headings read alike, the source gives them in different places.

Assays:
[1] = target: T1, apo-human transferrin (apo-hTf) (Homo sapiens, UniProt P02787); assay: Fluorescence quenching of apo-hTf; type: binding; details: for biomolecular quenching rate constant kq: kq=Ksv/τ0; for Stern-Volmer quenching constant Ksv / number of binding sites n: pH 7.4; for quenching association constant Ka: pH 7.4, modified Stern-Volmer
T1 sequence (P02787 20-698): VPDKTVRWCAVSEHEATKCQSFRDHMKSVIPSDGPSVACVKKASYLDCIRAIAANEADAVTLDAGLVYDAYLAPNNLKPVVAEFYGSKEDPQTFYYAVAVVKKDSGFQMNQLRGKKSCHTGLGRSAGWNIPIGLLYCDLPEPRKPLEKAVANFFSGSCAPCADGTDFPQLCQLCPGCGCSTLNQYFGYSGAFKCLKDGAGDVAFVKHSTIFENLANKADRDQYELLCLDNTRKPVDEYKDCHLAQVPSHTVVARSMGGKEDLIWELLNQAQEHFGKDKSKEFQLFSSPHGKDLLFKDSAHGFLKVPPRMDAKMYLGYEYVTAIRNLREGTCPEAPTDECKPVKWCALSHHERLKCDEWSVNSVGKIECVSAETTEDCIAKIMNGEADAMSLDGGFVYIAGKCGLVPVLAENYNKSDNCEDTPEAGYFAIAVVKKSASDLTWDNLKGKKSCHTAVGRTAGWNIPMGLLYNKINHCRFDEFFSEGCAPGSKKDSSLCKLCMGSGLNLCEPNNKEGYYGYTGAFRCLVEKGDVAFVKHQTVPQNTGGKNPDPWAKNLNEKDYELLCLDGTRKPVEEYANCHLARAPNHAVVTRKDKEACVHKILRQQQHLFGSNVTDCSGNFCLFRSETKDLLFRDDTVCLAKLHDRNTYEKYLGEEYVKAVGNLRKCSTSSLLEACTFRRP
Procedure, shortened: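 Intrinsic fluorescence of apo-hTf in Tris-HCl pH 7.4 was titrated with test compound (Tris-HCl/2% DMSO). Conditions: excitation 280 nm, emission 290–500 nm, slits 10/5 nm, 1.0 cm quartz cell, at 296, 303, 310 and 317 K, triplicate titrations. Intensities were corrected for inner filter effect using absorbances at excitation and emission wavelengths. Ksv came from Stern-Volmer plots of F0/F vs [Q]; kq = Ksv/τ0 (τ0 ~1.0×10−8); Ka and n came from the modified Stern-Volmer equation.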

[2] = target: T1, apo-human transferrin (apo-hTf); assay: Thermodynamic parameters of apo-hTf complex formation; type: binding
Procedure, shortened: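 Ksv values were obtained from apo-hTf fluorescence quenching at pH 7.4 at 296, 303, 310 and 317 K. ΔH°, ΔS° and ΔG° were derived from linear regression of ln(Ksv) vs 1/T (Van't Hoff equation).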

[3] = target: T1, apo-human transferrin (apo-hTf); details: cited from earlier work; for Ka: Cp2VCl2 bound to apo-hTf
[4] = target: T1, apo-human transferrin (apo-hTf); assay: Fluorescence resonance energy transfer; type: binding
Procedure, shortened: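 Emission spectrum of 1.0×10−5 mol L−1 apo-hTf and absorption spectrum of 1.0×10−5 mol L−1 test compound were recorded in 20 mM Tris-HCl pH 7.4 at room temperature, 260–450 nm, and their spectral overlap determined. E was calculated from apo-hTf fluorescence without and with equimolar test compound. R0 and donor–acceptor distance r came from Förster equations.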

[5] = test system: human breast adenocarcinoma cell line, MCF-7; assay: MTT cell viability assay on MCF-7, 72 h exposure; type: cell-based; details: read-out: IC50 (±SD), MCF-7, MCF-7, 72 h of exposure
Procedure, shortened: (§1)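 HT-29 was grown in McCoy's 5A with 10% FBS. MCF-7 was grown in MEM with 10% FBS and 0.01 mg/mL insulin. Both were kept at 37°C, 5% CO2, trypsinized at 70–80% confluency and seeded at 1.5×10^4 cells/well for 24 h. Cells were then exposed for 72 h to test compound in 5% DMSO/95% medium, with DMSO-medium controls. MTT was added as a 2.67 mg/mL solution for 2 h. Formazan was dissolved in 10% Triton X-100/isopropanol and read at A570 minus A620. IC50 came from a sigmoidal fit of viability vs log concentration, eight replicas, triplicate, ±SD.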

[6] = target: T1, apo-human transferrin (apo-hTf); assay: UV-Vis absorbance titration of apo-hTf; type: binding
[7] = test system: human colorectal adenocarcinoma cell line, HT-29; assay: MTT cell viability assay on HT-29, 72 h exposure; type: cell-based; details: read-out: IC50 (±SD), HT-29, HT-29, 72 h of exposure
Procedure, shortened: as §1

[8] = target: T1, apo-human transferrin (apo-hTf); assay: Far-UV circular dichroism titration of apo-hTf, secondary structure content
Procedure, shortened: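 Apo-hTf (4.0×10−7 mol L−1) in 2 mM Tris-HCl pH 7.4 was titrated with a 1.0×10−3 mol L−1 stock of test compound in Tris-HCl/2% DMSO, to final 0–2.4×10−6 mol L−1. Far-UV CD was recorded from 190–250 nm under nitrogen in a 1.0 cm cell: six scans at 100 nm/min. Baseline was buffer ± DMSO at room temperature. α-Helix was derived from MRE at 208 nm; β-sheet and random coil by the CD-RRG method.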

[9] = apo-hTf:Cp2VCl2 complex, ref Zhang et al. 64

## [Cl-].[Cl-].[V+4].c1cc[cH-]c1.c1cc[cH-]c1 [Cp2VCl2]
[1]; 296 K
  biomolecular quenching rate constant kq: 3.564e+12 M⁻¹ s⁻¹
  Stern-Volmer quenching constant Ksv: 35640 M⁻¹
  number of binding sites n: 1.23
  quenching association constant Ka: 444400 M⁻¹
[1]; 303 K
  biomolecular quenching rate constant kq: 4.085e+12 M⁻¹ s⁻¹
  Stern-Volmer quenching constant Ksv: 40850 M⁻¹
  number of binding sites n: 1.2
  quenching association constant Ka: 337500 M⁻¹
[1]; 310 K
  biomolecular quenching rate constant kq: 4.26e+12 M⁻¹ s⁻¹
  Stern-Volmer quenching constant Ksv: 42600 M⁻¹
  number of binding sites n: 1.16
  quenching association constant Ka: 240500 M⁻¹
[1]; 317 K
  biomolecular quenching rate constant kq: 4.936e+12 M⁻¹ s⁻¹
  Stern-Volmer quenching constant Ksv: 49360 M⁻¹
  number of binding sites n: 1.11
  quenching association constant Ka: 159800 M⁻¹
[2]; 296 K
  ∆G°: -6.169 kcal/mol
[2]; 303 K
  ∆G°: -6.379 kcal/mol
[2]; 310 K
  ∆G°: -6.587 kcal/mol
[2]; 317 K
  ∆G°: -6.797 kcal/mol
[2]; pH 7.4, from Ksv at 296-317 K
  ∆H°: 2.713 kcal/mol
  ∆S°: 125.52 J/mol K
[3]; ref Du et al. 63
  Ka: 137000 M⁻¹
[3]; ref Zhang et al. 64
  Ka: 32800 M⁻¹
[3]; [9]
  Ksv: 30400 M⁻¹
  kq: 3.04e+12 M⁻¹ s⁻¹
[4]; k^2=2/3, n=1.336, ØD=0.118
  Förster critical energy transfer distance R0: 1.78 nm
  binding distance r (donor-acceptor): 2.08 nm
[4]; room temperature, 1.0×10^−5 mol L^−1 each
  efficiency of energy transfer E: 0.281
[5]
  IC50: 50 µM
[6]; absorbance at 280 nm
  Ka at 280 nm: 3240 M⁻¹
[6]; absorbance at 361 nm
  Ka at 361 nm: 2670 M⁻¹
[6]; absorbance of apo-hTf at 280 nm, pH 7.4
  Association constants, Ka, 280 nm: 3.24 10^3 M^−1
[6]; absorbance of apo-hTf at 361 nm, pH 7.4
  Association constants, Ka, 361 nm: 2.67 10^3 M^−1
[7]
  IC50: 33 µM
[8]; compound concentration 0.4 (M)
  other secondary structure content of apo-hTf: 20%
  random coil content of apo-hTf: 33.7%
  α-helix content of apo-hTf: 28.4%
  β-sheet content of apo-hTf: 17.9%
[8]; compound concentration 0.8 (M)
  other secondary structure content of apo-hTf: 20.1%
  random coil content of apo-hTf: 33.9%
  α-helix content of apo-hTf: 27.9%
  β-sheet content of apo-hTf: 18.1%
[8]; compound concentration 1.2 (M)
  other secondary structure content of apo-hTf: 20.4%
  random coil content of apo-hTf: 34.1%
  α-helix content of apo-hTf: 27.2%
  β-sheet content of apo-hTf: 18.3%
[8]; compound concentration 1.6 (M)
  other secondary structure content of apo-hTf: 20.7%
  random coil content of apo-hTf: 34.3%
  α-helix content of apo-hTf: 26.5%
  β-sheet content of apo-hTf: 18.5%
[8]; compound concentration 2 (M)
  other secondary structure content of apo-hTf: 20.8%
  random coil content of apo-hTf: 34.5%
  α-helix content of apo-hTf: 25.8%
  β-sheet content of apo-hTf: 18.9%
[8]; compound concentration 2.4 (M)
  other secondary structure content of apo-hTf: 21.1%
  random coil content of apo-hTf: 34.6%
  α-helix content of apo-hTf: 25.1%
  β-sheet content of apo-hTf: 19.2%
